Bioassay records deposited in PubChem by Sanford-Burnham Center for Chemical Genomics.
CXCR6 inh: CXCR6 receptor inhibitors, primary screen, cell-based, beta-arrestin, luminescence, CHO-K1 PathHunter, 1536-well; inhibition, % at 20 µM; 360,000 tested, 0.36% active; in the data active means inhibition above about 34%, passing the limit was not always enough;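 further: antagonist mode with CXCL16 agonist at 10 nM final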
Target sequence (O00574 whole entry, looked up): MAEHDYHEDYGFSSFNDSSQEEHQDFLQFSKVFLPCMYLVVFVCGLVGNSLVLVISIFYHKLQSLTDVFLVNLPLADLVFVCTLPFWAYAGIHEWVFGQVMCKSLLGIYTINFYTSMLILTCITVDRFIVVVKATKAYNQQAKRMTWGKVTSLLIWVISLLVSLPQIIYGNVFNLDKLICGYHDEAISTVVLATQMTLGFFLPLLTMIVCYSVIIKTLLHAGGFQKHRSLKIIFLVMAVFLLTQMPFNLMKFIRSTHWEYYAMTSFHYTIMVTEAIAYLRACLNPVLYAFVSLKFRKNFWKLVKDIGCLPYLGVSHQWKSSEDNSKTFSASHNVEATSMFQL
CCR6 antagonist: CCR6 receptor antagonists, primary screen, cell-based, CHO-K1, luminescence, beta-arrestin, uHTS. 340,000 tested, 0.49% active. inhibition, % at 20 µM. C-C chemokine receptor type 6 (Homo sapiens), P51684. CHO-K1 CCR6 PathHunter beta-arrestin, CCL20-stimulated. AID 493098, 2011;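 active means compounds whose inhibition of the agonist-driven luminescence signal at 20 µM reaches about 50%, limit read from the data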;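 further: cells stimulated with CCL20 at 14 nM final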
APJ antagonist: antagonists of human apelin receptor APJ, primary screen, CHO-K1 cells, beta-arrestin complementation, luminescence. inhibition, % at 20 µM. 330,000 tested, 0.32% active. AID 2521, 2010;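 active means inhibition above about 40% at 20 µM, limit read from the data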;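 further: cells challenged with 10 nM apelin-13 agonist together with compound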
APJ agonist: agonists of human apelin receptor APJ, primary screen, CHO-K1 cells, PathHunter beta-arrestin, luminescence; activation, % at 20 µM; AID 2520, 2010; 0% DMSO wells, 100% apelin; 330,000 tested, 0.11% active;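 active means activation more than six SD over the plate average, tested at 20 µM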
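Material: CHO-K1 APJ beta-arrestin complementation cell line; Input: cell density 1000 per well; Incubation: compound stimulation 90 min at 25 °C, detection 60 min; Signal: luminescence from split beta-galactosidase complementation, Galacton Star/Emerald II substrate; Controls: DMSO-only wells as negative, 10 nM Apelin-13 as positive control.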
EBI2 block: EBI2 receptor antagonists, beta-arrestin recruitment, primary screen, cell-based, luminescence, 7a,25-OHC stimulation, uHTS. G-protein coupled receptor 183 (Homo sapiens), P32249. 360,000 tested, 0.81% active. 7a,25-OHC stimulated. AID 651636, 2012. inhibition, % at 5 µM; in the data active means inhibition above about 38%;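 further: enzyme fragment complementation signal reports receptor beta-arrestin coupling in cells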
A number is an active result; i = inactive; nt = no result given. Rows were chosen to be rich in hits. Some 1.5% of all compounds tested hit in one or more screens of this group.

SMILES	CXCR6 inh	CCR6 antagonist	APJ antagonist	APJ agonist	EBI2 block
O=C1Nc2ccccc2/C1=C\C(=O)c1ccccc1	i	i	i	i	61.2
CCOC(=O)c1ccc(N=Cc2nc(-c3ccccc3)oc2OC(C)=O)cc1	i	50	i	i	i
CCN(CC)c1ccc(N=C2C(=O)Nc3ccccc32)cc1	i	i	i	i	i
CN(C)Cc1csc(NC(=O)Nc2ccccc2Oc2ccccc2)n1	i	nt	nt	nt	i
O=C(CCC(=O)Nc1ccc(F)cc1)N/N=C/c1cc([N+](=O)[O-])ccc1O	i	62	i	i	i
O=C(NC(=S)Nc1cccnc1)c1cccc(Br)c1	i	57.8	i	i	i
COc1ccc(CCNC(=O)C2CCN(C(=O)c3ccccc3)CC2)cc1	nt	57.0	i	i	nt
O=C(NC1CCSC1=O)c1ccc(Oc2ccc(F)cc2)nc1 (stereo not given)	i	i	i	i	i
CCn1c2ccccc2nc2cc3c(cc21)c(Cl)c(=O)c1ccccc13	i	nt	nt	nt	i
COc1ccccc1C(=O)N/C(N)=N/c1nc2ccccc2o1	i	75	i	i	i
O=C1C=CC(=O)N1CCCCCCN1C(=O)C=CC1=O	nt	103.5	nt	nt	nt
N#Cc1cc(-c2ccccc2)cn(Cc2c(Cl)cccc2Cl)c1=O	i	i	i	i	i
Cc1ccc(C(=O)O/N=C/c2c(N3CCOCC3)n(C)c3ccccc23)cc1	i	i	i	i	i
CN(Cc1cn(Cc2cccc(C(F)(F)F)c2)nn1)C1CN(Cc2cn(Cc3cccc(C(F)(F)F)c3)nn2)S(=O)(=O)C1 (stereo not given)	i	nt	nt	nt	i
CC(C)NC(=O)C1(C)CCN1C(=O)c1cccn1C (stereo not given)	i	nt	nt	nt	i
CC(=O)N1N=C(c2cccc([N+](=O)[O-])c2)OC1c1ccccc1Cl (stereo not given)	i	50	i	i	i
O=C(c1ccccc1)N1CCN(c2ccc([N+](=O)[O-])c(N3CCOCC3)c2)CC1	i	i	i	i	i
C#CCOCCOCCOCCNc1nc(N2CCN(C(=O)CCCCCCCCCCNC(=O)[C@H]([C@@H](C)CC)n3cc(CCCCN=C(N)N)nn3)CC2)nc(N2CCN(C(=O)CCCCCCCCCCNC(=O)[C@H](CO)n3cc(CCCCCN)nn3)CC2)n1	61.3	i	i	i	i
CC(=NNc1nc2ccccc2s1)c1ncccn1	54.4	i	nt	nt	56.7
CN(C)CCN(C)C1CN(Cc2ccccc2)S(=O)(=O)C1 (stereo not given)	i	nt	nt	nt	i
CCOC(=O)Nc1nnc(/C=C/c2ccc(OC)cc2)s1	i	i	i	i	i
COc1ccc2c(c1)CO[C@]21O[C@H](CCO)C[C@H](O)[C@H]1O	i	nt	nt	nt	i
CC(=O)c1c(C)[nH]c(C(=O)OCc2cccc(Cl)c2)c1C	i	i	i	i	i
CCc1nc2ccc(C(=O)N(C)CCCN(C)C)cn2c1N(C)Cc1cc2ccccc2s1	i	nt	nt	nt	i
O=C(NNc1c2ccccc2nc2ccccc12)c1cccc(O)c1	i	60	i	i	i
SMILES	CXCR6 inh	CCR6 antagonist	APJ antagonist	APJ agonist	EBI2 block
O=C1CCN(Cc2ccccc2)C=C1C(=O)c1ccccc1	i	i	nt	nt	i
N#C/C(=N\Nc1ccc([N+](=O)[O-])cc1)C(N)=S	53	69	69	i	i
O=[N+]([O-])c1ccc(O)c(/C=N\N=C2c3ccccc3-c3ccccc32)c1	i	56	i	i	i
Nc1nc(-c2ccccc2)c(N=Nc2cccc3ccccc23)s1	42.8	54.6	i	i	i
CN(C(=O)CSc1nc(-c2ccccc2)cn1N)C(c1ccccc1)c1ccccc1	i	i	i	i	36.3
Cc1oc2c(c1C(=O)c1ccccc1)C(=O)C(=O)c1ccccc1-2	i	71	i	i	i
O=C(NC(=S)Nc1ccc2oc(-c3cccnc3)nc2c1)c1cccc(Cl)c1	i	53.9	i	i	i
CCO[C@@H]1OC(C(=O)N2CCN(Cc3ccccc3)CC2)=C[C@H](c2ccc(Br)cc2)[C@H]1CCCO	48	58	i	i	i
C=CCOc1ccccc1C(=O)/C=C1/C(=O)Nc2ccccc21	i	i	i	i	53.2
CCOc1ccccc1-c1c2cc(O)c(=O)cc-2oc2cc(O)c(O)cc12	i	56	nt	nt	i
O=C1c2cccc3c([N+](=O)[O-])ccc(c23)C(=O)N1c1nccs1	43	73	i	i	i
CCOc1ccc(NC(=S)N(Cc2ccc(N(C)C)cc2)Cc2ccco2)cc1	i	i	i	i	44
O=C(CN1C(=O)C2C3C=CC(C3)C2C1=O)OCC(=O)c1ccc([N+](=O)[O-])cc1 (stereo not given)	i	i	i	i	i
CS(=O)(=O)Nc1cccc(NC(=O)C2Cc3c(-c4ccccc4)ccnc3O2)c1 (stereo not given)	i	nt	nt	nt	i
COc1cc(/C=C(\C#N)c2nc3ccc(C)cc3[nH]2)cc([N+](=O)[O-])c1O	i	51	nt	nt	i
CC(=O)OC[C@H]1O[C@@H](O/N=C/[C@@H](C)[C@H](OCc2ccccc2)C(C)C)[C@H](OC(C)=O)[C@@H](OC(C)=O)[C@@H]1OC(C)=O	nt	nt	i	i	nt
O=S(=O)(O)c1cc(O)c(N=Nc2ccc(O)cc2O)c2ccccc12	39.3	61.6	nt	nt	i
O=[N+]([O-])c1ccc(O)c(/C=N/Nc2nn[nH]n2)c1	44	nt	i	i	i
COc1ccc(NC(=S)N(Cc2ccc(N(C)C)cc2)Cc2ccco2)cc1	i	i	i	i	i
CN(C)c1ccc(C(=O)/C=C/c2ccccc2)cc1	i	i	i	i	76
O=C(C[n+]1ccccc1)N/N=C/c1cc(Br)cc(Br)c1O	i	i	i	i	i
COc1ccc(C(O)c2ncc(-c3ccc4ccccc4c3)[nH]2)cc1F (stereo not given)	i	nt	nt	nt	i
Cn1c(NCc2ccccc2F)nc2cc(-c3cccc(C(F)(F)F)c3)sc2c1=O	i	nt	nt	nt	i
C[C@H](CO)N1C[C@H](C)[C@H](CN(C)S(=O)(=O)c2ccccc2)Oc2c(NS(C)(=O)=O)cccc2C1=O	i	i	i	i	i
CN1C(=O)N(CC(=O)c2ccc3c(c2)OCO3)C(=O)C12CCCCC2	i	nt	nt	nt	i
SMILES	CXCR6 inh	CCR6 antagonist	APJ antagonist	APJ agonist	EBI2 block
Cc1c(Cl)cccc1N1C(=O)C(N2C(=O)c3cccc([N+](=O)[O-])c3C2=O)C1c1cccs1 (stereo not given)	i	i	i	i	48
Oc1[nH]c2ccc(Br)cc2c1N=NC(=S)N1CCOCC1	i	i	i	i	41.9
C[C@@H]1CCCCO[C@H](CN(C)Cc2ccc3c(c2)OCO3)[C@@H](C)CN([C@H](C)CO)C(=O)c2cc(NC(=O)c3ccccc3)ccc2O1	i	nt	nt	nt	i
O=C(/C=C/c1ccccc1)c1cc(Br)ccc(=O)c1O	i	59	i	i	i
O=C1N[C@@H](Cc2ccccc2)COC(=O)[C@H](Cc2ccc(F)cc2)CC/C=C/C[C@@H]1CC(=O)N(CCO)Cc1ccccc1	i	i	i	i	i
Cc1cc(N/N=C/c2ccc(O)cc2O)nc(-n2nc(C)cc2C)n1	92.1	93.0	nt	nt	84.5
O=[N+]([O-])c1cc(Cl)cc(/C=N/n2cnnc2)c1O	31.5	i	i	i	i
Cn1c(C(=O)N2CCN(c3ccc(Cl)cc3)CC2)cc2c(=O)[nH]c3ccccc3c21	i	i	i	i	83.1
Cc1ccc2ccc(C(Nc3cccc(C(F)(F)F)c3)c3cccnc3)c(O)c2n1 (stereo not given)	40.3	52.6	i	i	i
C=C1C(=O)CC2=C1[C@](Cc1ccc(F)cc1)(C(=O)OC)N(C(=O)c1ccccc1)C2	i	nt	nt	nt	i
CC(=O)Nc1cc(-c2ccc(N)cc2)cn2c(-c3cccc(C(F)(F)F)c3)cnc12	i	nt	nt	nt	i
Oc1c(C(Nc2ccccn2)c2cccnc2)cc(Cl)c2cccnc12 (stereo not given)	i	i	i	i	50.1
